Assay results reported in ChEMBL document CHEMBL2010740, “Synthesis and evaluation of 2-amido-3-carboxamide thiophene CB₂ receptor agonists for pain management” (Bioorg Med Chem Lett, 2012).
pIC50, pKi: −log10 of the molar value.

Key:
Cannabinoid receptor 1 [1] = target: Cannabinoid receptor 1 (Homo sapiens, UniProt P21554); assay: Displacement of [3H]CP-55940 from human recombinant CB1 receptor expressed in CHO cells after 90 mins; assay type: cell-based
Summary of the method: (§1)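 Competitive binding: [³H]CP-55,940 displaced from membranes of HEK 293 cells stably transfected with human or rat CB₂, or CHO cells stably transfected with human or rat CB₁. Reported as pKi. Determinations >2 (duplicate of duplicate).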

Cannabinoid receptor 2 [2] = target: T1, Cannabinoid receptor 2 (Rattus norvegicus, UniProt Q9QZN9); assay: Displacement of [3H]CP-55940 from rat recombinant CB2 receptor expressed in HEK293 cells after 90 mins; assay type: cell-based; summary of the method: as §1
T1 sequence (Q9QZN9 whole entry): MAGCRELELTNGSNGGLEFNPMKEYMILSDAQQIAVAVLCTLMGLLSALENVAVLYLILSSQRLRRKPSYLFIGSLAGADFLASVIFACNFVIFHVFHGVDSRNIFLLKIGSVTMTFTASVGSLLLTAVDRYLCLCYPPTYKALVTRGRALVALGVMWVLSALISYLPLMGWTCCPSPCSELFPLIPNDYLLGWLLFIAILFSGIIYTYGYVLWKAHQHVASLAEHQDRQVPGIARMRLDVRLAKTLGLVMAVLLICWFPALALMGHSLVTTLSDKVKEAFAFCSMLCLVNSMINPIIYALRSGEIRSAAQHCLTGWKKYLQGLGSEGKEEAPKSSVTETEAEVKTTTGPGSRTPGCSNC

Cannabinoid receptor 2 [3] = target: T2, Cannabinoid receptor 2 (Homo sapiens, UniProt P34972); assay: Displacement of [3H]CP-55940 from human recombinant CB2 receptor expressed in HEK293 cells after 90 mins; assay type: cell-based; summary of the method: as §1
T2 sequence (P34972 whole entry): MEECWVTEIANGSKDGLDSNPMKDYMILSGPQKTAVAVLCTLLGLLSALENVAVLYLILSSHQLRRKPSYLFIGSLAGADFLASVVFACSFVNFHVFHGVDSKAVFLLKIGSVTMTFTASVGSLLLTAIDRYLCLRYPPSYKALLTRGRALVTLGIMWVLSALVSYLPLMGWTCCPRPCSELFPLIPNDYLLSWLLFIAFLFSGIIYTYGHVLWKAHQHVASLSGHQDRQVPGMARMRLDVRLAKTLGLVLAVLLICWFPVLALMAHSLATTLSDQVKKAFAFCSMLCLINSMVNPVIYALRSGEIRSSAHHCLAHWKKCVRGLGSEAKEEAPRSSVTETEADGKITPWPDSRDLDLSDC

Cannabinoid receptor 2 [4] = target: T1, Cannabinoid receptor 2; assay: Agonist activity at rat recombinant CB2 receptor expressed in HEK293 cells assessed as inhibition of forskolin-induced cAMP production after 20 mins by ELISA; assay type: functional, cell-based
Summary of the method: (§2)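 cAMP assay in HEK 293 cells stably expressing the relevant CB receptor, with a fixed concentration of forskolin. cAMP was quantified by ELISA. Activation is given as percent of the CP-55,940 control response.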

Cannabinoid receptor 1 [5] = target: Cannabinoid receptor 1 (Rattus norvegicus, UniProt P20272); assay: Displacement of [3H]CP-55940 from rat recombinant CB1 receptor expressed in CHO cells after 90 mins; assay type: cell-based; summary of the method: as §1
Sequence of Cannabinoid receptor 1 (Rattus norvegicus, UniProt P20272) (P20272 whole entry): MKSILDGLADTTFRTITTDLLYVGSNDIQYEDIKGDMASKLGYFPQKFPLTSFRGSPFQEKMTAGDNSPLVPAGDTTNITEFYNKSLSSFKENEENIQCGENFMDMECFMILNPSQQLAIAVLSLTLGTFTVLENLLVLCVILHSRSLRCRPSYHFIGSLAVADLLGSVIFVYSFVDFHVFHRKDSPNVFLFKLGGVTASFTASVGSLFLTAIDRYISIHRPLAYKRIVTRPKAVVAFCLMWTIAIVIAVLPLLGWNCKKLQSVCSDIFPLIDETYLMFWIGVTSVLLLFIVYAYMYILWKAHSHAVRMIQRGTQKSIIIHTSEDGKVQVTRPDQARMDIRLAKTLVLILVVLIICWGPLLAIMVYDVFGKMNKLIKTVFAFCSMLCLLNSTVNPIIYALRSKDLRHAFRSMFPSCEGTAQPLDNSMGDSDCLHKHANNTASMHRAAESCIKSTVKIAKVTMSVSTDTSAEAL

Cannabinoid receptor 2 [6] = target: T2, Cannabinoid receptor 2; assay: Agonist activity at human recombinant CB2 receptor expressed in HEK293 cells co-expressing chimeric Gaq/o protein by FLIPR assay; assay type: functional, cell-based
Summary of the method: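 FLIPR functional assay in HEK 293 cells stably co-expressing chimeric Gαq/o protein and the CB receptor. Net peak evoked response was compared with the peak response to CP-55,940.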

Cannabinoid receptor 2 [7] = target: T2, Cannabinoid receptor 2; assay: Agonist activity at human recombinant CB2 receptor expressed in HEK293 cells assessed as inhibition of forskolin-induced cAMP production after 20 mins by ELISA; assay type: functional, cell-based; summary of the method: as §2

Sequence of Cannabinoid receptor 1 (Homo sapiens, UniProt P21554) (P21554 whole entry): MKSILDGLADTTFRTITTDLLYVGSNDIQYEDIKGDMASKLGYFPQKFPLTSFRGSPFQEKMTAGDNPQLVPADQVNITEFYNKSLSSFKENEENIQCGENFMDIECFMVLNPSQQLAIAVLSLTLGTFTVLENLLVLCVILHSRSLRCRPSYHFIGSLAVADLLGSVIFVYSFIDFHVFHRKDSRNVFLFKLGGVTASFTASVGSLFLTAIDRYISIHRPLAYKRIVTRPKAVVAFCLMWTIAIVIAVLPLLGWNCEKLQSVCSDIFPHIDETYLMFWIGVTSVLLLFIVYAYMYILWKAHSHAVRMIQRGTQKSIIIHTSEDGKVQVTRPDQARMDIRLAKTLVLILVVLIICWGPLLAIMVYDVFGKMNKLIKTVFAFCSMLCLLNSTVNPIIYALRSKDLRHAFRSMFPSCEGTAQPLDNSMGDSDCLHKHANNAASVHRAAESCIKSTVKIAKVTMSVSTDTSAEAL

Compound	pKi (Cannabinoid receptor 1 [1])	pKi (Cannabinoid receptor 2 [2])	pKi (Cannabinoid receptor 2 [3])	pIC50 (Cannabinoid receptor 2 [4])	pKi (Cannabinoid receptor 1 [5])	pIC50 (Cannabinoid receptor 2 [6])	pIC50 (Cannabinoid receptor 2 [7])
CCCNC(=O)c1c(NC(=O)C2CC3CCC2C3)sc2c1CCOC2 (stereo not drawn)	< 5.00	6.57	6.98				
CCCNC(=O)c1c(NC(=O)C2C(C)(C)C2(C)C)sc2c1CCOC2	< 5.00	8.36	7.04	< 5.00	6.72	7.28	9.00
COCCNC(=O)c1c(NC(=O)C23CC4CC(CC2C4)C3)sc2c1CCOC2	< 5.00	6.58	6.92				
